# Measurements published in ChEMBL document CHEMBL1154166, “Crystallographic study of a novel subnanomolar inhibitor provides insight on the binding interactions of alkenyldiarylmethanes with human immunodeficiency virus-1 reverse transcriptase” (J Med Chem, 2009).
# What was measured:
# [1] = test system: Human immunodeficiency virus 1; assay: Antiviral activity against HIV1 RF infected in human CEM-SS cells assessed as inhibition of virus-induced cytopathic effect by XTT assay; format: functional, organism-based; conditions: Human immunodeficiency virus 1, RF
# How it was run: (§1)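 XTT cytoprotection readout in CEM-SS cells infected with HIV-1 RF or with HIV-1 NL4-3 carrying RT K103N or Y181C. EC50 is the concentration giving 50% inhibition of virus-induced cytopathic effect.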
# [2] = test system: Human immunodeficiency virus 2; assay: Antiviral activity against HIV2 ROD infected in human MT4 cells assessed as inhibition of virus-induced cytopathic effect by MTT assay; format: functional, organism-based
# How it was run: (§2)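 Infected MT-4 cells (HIV-1 IIIB or HIV-2 ROD), protection from viral cytopathic effect read by MTT assay; EC50 = concentration giving 50% inhibition of cytopathic effect. CC50 from mock-infected MT-4 cells.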
# [3] = test system: Human immunodeficiency virus 1; assay: Antiviral activity against NNRTI-resistant HIV1 NL4-3 with reverse transcriptase K103N mutation infected in human CEM-SS cells assessed as inhibition of virus-induced cytopathic effect by XTT assay; format: functional, organism-based; conditions: Human immunodeficiency virus 1, NL4-3, CEM-SS; how it was run: as §1
# [4] = test system: Human immunodeficiency virus 1; assay: Antiviral activity against NNRTI-resistant HIV1 NL4-3 with reverse transcriptase Y181C mutation infected in human CEM-SS cells assessed as inhibition of virus-induced cytopathic effect by XTT assay; format: functional, organism-based; conditions: Human immunodeficiency virus 1, NL4-3, CEM-SS; how it was run: as §1
# [5] = (§3) Cytotoxicity against human CEM-SS cells; format: cell-based; conditions: CEM-SS cells
# How it was run: (§4)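 Mock-infected CEM-SS cells, handled alongside the XTT antiviral assay. CC50 is the concentration causing death of 50% of cells.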
# [6] = (§5) Cytotoxicity against human MT4 cells; format: cell-based; conditions: MT4 cells
# How it was run: (§6)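 Mock-infected MT-4 cells, handled alongside the MTT antiviral assay run with HIV-1 IIIB and HIV-2 ROD. CC50 is the concentration causing death of 50% of cells.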
# [7] = (§7) Stability in rat plasma; format: ADME, cell-free
# How it was run: (§8)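 Compound incubated in reconstituted rat plasma with 1,1-diphenylethylene internal standard; remaining compound quantified by reversed-phase C18 HPLC, 8:2 acetonitrile-water, column at room temperature; half-life per replicate from regression of concentration versus time, averaged over two replicates.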
# [8] = target: Human immunodeficiency virus type 1 reverse transcriptase (Human immunodeficiency virus 1, UniProt Q72547); assay: Inhibition of HIV1 reverse transcriptase p66/p51 using poly(rC)-oligo)dG) as template
# How it was run: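 Purified recombinant HIV-1 RT p66/51 heterodimer; poly(rC)·oligo(dG) homopolymer template/primer; activity measured as 32P-labeled […] incorporated into nascent DNA across increasing inhibitor concentrations; IC50 derived.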
# [9] = test system: Human immunodeficiency virus 1; assay: Antiviral activity against HIV1 3B infected in human MT4 cells assessed as inhibition of virus-induced cytopathic effect by MTT assay; format: functional, organism-based; conditions: Human immunodeficiency virus 1, 3B; how it was run: as §2
# [10] = test system: CEM-SS; assay: as §3; format: cell-based; conditions: cem-ss; how it was run: as §4
# [11] = test system: MT4; assay: as §5; format: cell-based; conditions: mt4; how it was run: as §6
# [12] = test system: Plasma; assay: as §7; format: ADME, cell-free; how it was run: as §8
Compound,EC50 [1],EC50 [2],EC50 [3],EC50 [4],CC50 [5],CC50 [6],half-life [7],IC50 [8],EC50 [9],CC50 [10],CC50 [11],t1/2 [12]
COC(=O)CCCC=C(c1cc(Br)c(OC)c(C(=O)OC)c1)c1cc(Br)c(OC)c(C(=O)OC)c1,100 nM,Not Active,420 nM,6100 nM,,,,,,,,
COC(=O)CCCC=C(c1cc(C#N)c(OC)c(C(=O)OC)c1)c1cc(C#N)c(OC)c(C(=O)OC)c1,700 nM,Not Active,,,17000 nM,> 100000 nM,12.4 min,,,,,
COC(=O)CCC/C=C(\c1cc(C)c(OC)c(C(=O)OC)c1)c1cc(C)c2oc(=O)n(C)c2c1,,Not Active,,,,,,,,,,
COc1c(C)cc(/C(=C\CCCc2nnc(C)o2)c2cc(C)c3oc(=O)n(C)c3c2)cc1C(=O)SC,70 nM,Not Active,> 100000 nM,> 100000 nM,,,,< 1 nM,180 nM,3000 nM,3900 nM,238 min
Cc1ccnc2c1NC(=O)c1cccnc1N2C1CC1 [NEVIRAPINE],,,600 nM,800 nM,,,,,,,,
